Measurements: publication PMC10125337 (ACS Bio & Med Chem Au, 2023)
Where a SMILES comes first, the peptide text is derived from it. Where no end group is shown, it is not given here. [ ]: non-standard residue; d: D form.

B1: NT-02 (peptide)
peptide: [dK][dL][dL][dF][dF][dA]-NH2
modifications: N-terminus assumed
SMILES: CC(C)C[C@@H](NC(=O)[C@H](N)CCCCN)C(=O)N[C@H](CC(C)C)C(=O)N[C@H](Cc1ccccc1)C(=O)N[C@H](Cc1ccccc1)C(=O)N[C@H](C)C(N)=O
B2: NT-03 (peptide)
peptide: [dK][dL][dL][dF][dF]-NH2
modifications: N-terminus assumed
SMILES: CC(C)C[C@@H](NC(=O)[C@H](N)CCCCN)C(=O)N[C@H](CC(C)C)C(=O)N[C@H](Cc1ccccc1)C(=O)N[C@H](Cc1ccccc1)C(N)=O
B3: NT-13 (peptide)
peptide: [dL][dP][dF][dF][dA][dE]-NH2
modifications: N-terminus assumed
SMILES: CC(C)C[C@@H](N)C(=O)N1CCC[C@@H]1C(=O)N[C@H](Cc1ccccc1)C(=O)N[C@H](Cc1ccccc1)C(=O)N[C@H](C)C(=O)N[C@H](CCC(=O)O)C(N)=O

What was measured:
[1] = system: Aβ42-induced apoptosis in PC-12-derived neurons; assay: Apoptosis assay; format: cell-based, rat; conditions: Aβ42 10 µM + NT peptide 10 µM, 24 h, n = 3
Aβ42 peptide [2] = molecular target: T1, Aβ42 peptide (Homo sapiens, UniProt P05067); assay: FTIR spectroscopy of β-sheet content; conditions: Aβ42 20 µM + peptide 20 µM, PBS pH 7.4, 37 °C, 7 days; β-sheet 1610–1640, α-helix 1640–1660 cm^–1
Aβ42 peptide [3] = molecular target: T1, Aβ42 peptide; assay: ThT fluorescence assay of Aβ42 aggregation inhibition; format: biochemical; conditions: 72 h, 37 °C; for inhibition of Aβ42 aggregation (ThT assay): peptide 5 µM + Aβ42 5 µM; for inhibition of Aβ42 peptide aggregation (ThT assay): peptide 160 µM + Aβ42 5 µM
Aβ42 peptide [4] = molecular target: T1, Aβ42 peptide; assay: HR-TEM of fibril formation; conditions: for Aβ42 fibril structure after coincubation (HR-TEM): Aβ42 coincubated with peptide at 37 °C for 7 days; for fibril formation of the peptide incubated alone (HR-TEM): 7 days, 37 °C
Serum stability = format: in vitro ADME; conditions: human, 50% human serum
In short: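 Test peptide at 150 μM final in 50% human serum, 37 °C. Aliquots were taken at 0, 6, 12, 24, 48 and 72 h and mixed 1:1 with acetonitrile to precipitate serum proteins. Samples were held 30 min at 4 °C, then centrifuged at 10,000 rpm for 30 min at 4 °C. The supernatant was analysed by RP-HPLC for percentage of intact peptide. Compound-free serum served as blank.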

MTT cell viability = format: cell-based; conditions: rat, NGF-differentiated PC-12-derived neurons
In short: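 PC-12 cells seeded at 1×10^4/well and grown 24 h at 37 °C, 5% CO2. At 50–60% confluence they were differentiated with 100 ng/mL NGF in DMEM with reduced horse serum. Test peptide (5–160 μM) was added for 24 h. MTT (5 mg/mL in PBS) was added for 4 h at 37 °C, and formazan was dissolved in DMSO/methanol 1:1. A570 was read; viability = (treated − blank)/(control − blank) × 100.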

[5] = molecular target: amyloid beta (1–42) peptide (human); assay: ITC
Chain of amyloid beta (1–42) peptide (human) (P05067 672-713): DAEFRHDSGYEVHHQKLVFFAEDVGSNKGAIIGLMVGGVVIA

T1 sequence (P05067 672-713): as above

Ka [5] [M⁻¹] | Molecule | apoptotic cells (PI fluorescence intensity) [1] [fold] | inhibition of Aβ42 aggregation (ThT assay) (Aβ42 peptide [3]) [%] | inhibition of Aβ42 peptide aggregation (ThT assay) (Aβ42 peptide [3]) | Aβ42 fibril structure after coincubation (HR-TEM) (Aβ42 peptide [4]) | fibril formation of the peptide incubated alone (HR-TEM) (Aβ42 peptide [4]) | remaining at 72 h, 150 μM (Serum stability) [%] | viability at 24 h, 160 µM (MTT cell viability) [%] | other results
– | CC(C)C[C@@H](NC(=O)[C@H](N)CCCCN)C(=O)N[C@H](CC(C)C)C(=O)N[C@H](Cc1ccccc1)C(=O)N[C@H](Cc1ccccc1)C(=O)N[C@H](C)C(N)=O [NT-02] (H-[dK][dL][dL][dF][dF][dA]-NH2) | 2.84 | 57.61 | about 78.96% | Absence of the fibril structure | no fibril formation was observed | 95.5 | – | FTIR C=O amide peak of Aβ42 treated with peptide (Aβ42 peptide [2]): 1642.76 cm^–1
– | CC(C)C[C@@H](NC(=O)[C@H](N)CCCCN)C(=O)N[C@H](CC(C)C)C(=O)N[C@H](Cc1ccccc1)C(=O)N[C@H](Cc1ccccc1)C(N)=O [NT-03] (H-[dK][dL][dL][dF][dF]-NH2) | 6.21 | 54.26 | ~80.63% | Absence of the fibril structure | no fibril formation was observed | 91.6 | – | –
– | CC(C)C[C@@H](N)C(=O)N[C@H](CC(C)C)C(=O)N[C@H](Cc1ccccc1)C(=O)N[C@H](Cc1ccccc1)C(=O)N[C@H](C)C(N)=O [NT-06] (H-[dL][dL][dF][dF][dA]-NH2) | – | – | – | – | – | – | 71.7 | –
– | CC(C)C[C@@H](N)C(=O)N[C@H](CC(C)C)C(=O)N[C@H](Cc1ccccc1)C(=O)N[C@H](Cc1ccccc1)C(N)=O [NT-07] (H-[dL][dL][dF][dF]-NH2) | – | – | – | – | – | – | 42.5 | –
– | CC(C)C[C@@H](N)C(=O)N[C@H](Cc1ccccc1)C(=O)N[C@H](Cc1ccccc1)C(=O)N[C@H](C)C(=O)N[C@H](CCC(=O)O)C(N)=O [NT-08] (H-[dL][dF][dF][dA][dE]-NH2) | – | – | – | – | – | – | 50.1 | –
– | CC(C)C[C@@H](N)C(=O)N1CCC[C@@H]1C(=O)N[C@H](Cc1ccccc1)C(=O)N[C@H](Cc1ccccc1)C(=O)N[C@H](C)C(=O)N[C@H](CCC(=O)O)C(N)=O [NT-13] (H-[dL][dP][dF][dF][dA][dE]-NH2) | 4.13 | 48.41 | ~79.88% | Absence of the fibril structure | no fibril formation was observed | 90.4 | – | FTIR C=O amide peak of Aβ42 treated with peptide (Aβ42 peptide [2]): 1645.94 cm^–1
– | CC(C)C[C@@H](NC(=O)[C@H](N)CCCCN)C(=O)N[C@@H](C(=O)N[C@H](Cc1ccccc1)C(=O)N[C@H](Cc1ccccc1)C(N)=O)C(C)C [NT-15, reference compound] | – | 41.87 | – | – | – | – | – | –
2.25e+06 | B1 | – | – | – | – | – | – | – | –
3.47e+06 | B2 | – | – | – | – | – | – | – | –
142000 | B3 | – | – | – | – | – | – | – | –
